tolC growth inh = growth inhibitors of E. coli tolC mutant, primary screen, strain BW25113 ΔtolC::kan, 384-well. AID 573, 2007. growth inhibition, % at 10 µM (by protocol). OD615. 65,000 compounds, 2.2% hits;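 active means growth inhibition at or above a cutoff equal to the mean over every tested compound plus 3 SD, cut at about 60% in these data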;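 further: growth measured after 20 h incubation at 37 °C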
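Signal: optical density read at 615 nm; Assay system: E. coli ΔtolC::kan strain BW25113; Times: 20 h incubation with compound, 37 °C; Dosing: 10 µM final, single dose.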
PLAP act = PLAP enzyme activators, biochemical, luminescence, HTS; purified PLAP enzyme, luminescent substrate read-out; active compounds read high; activation fold at 20 µM; 96,000 compounds, 1.2% hits; in the data active means activation fold above about 2
Target sequence (P05187 whole entry, looked up): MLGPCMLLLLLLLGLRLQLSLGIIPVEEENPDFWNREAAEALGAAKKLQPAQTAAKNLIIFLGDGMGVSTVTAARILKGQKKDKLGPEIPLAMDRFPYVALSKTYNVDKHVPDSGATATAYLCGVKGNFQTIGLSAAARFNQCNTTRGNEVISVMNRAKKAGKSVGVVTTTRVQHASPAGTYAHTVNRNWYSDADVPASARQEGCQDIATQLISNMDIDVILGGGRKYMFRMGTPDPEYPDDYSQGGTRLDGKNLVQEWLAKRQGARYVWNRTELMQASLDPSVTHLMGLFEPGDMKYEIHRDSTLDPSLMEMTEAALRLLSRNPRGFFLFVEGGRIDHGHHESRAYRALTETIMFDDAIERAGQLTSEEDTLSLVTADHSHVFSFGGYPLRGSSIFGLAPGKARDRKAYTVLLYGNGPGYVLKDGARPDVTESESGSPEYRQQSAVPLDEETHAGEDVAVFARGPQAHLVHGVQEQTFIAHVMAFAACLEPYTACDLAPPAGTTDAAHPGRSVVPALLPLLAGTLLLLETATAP
E coli WT exp = growth inhibitors of wild-type E. coli, primary screen, strain BW25113, expanded library, OD600 | 98,000 compounds, 0.15% hits | OD600 absorbance | growth inhibition, % at 100 µM;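 active means growth inhibition above about 50% at one test dose, limit read from the data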;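 further: growth measured after 20 h incubation at 37 °C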
PostGolgi yeast = phenotypic screen on post-Golgi transport, primary screen; post-Golgi transport phenotypic cell assay; inhibition, % at 10 µM; 98,000 compounds, 0.9% hits;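 further: yeast cells grown in 1536-well plates; yeast grown about 18 h at 30C before absorbance read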
HePTP inh = inhibitors of human HePTP phosphatase, primary screen, biochemical, absorbance, leukemia target | Tyrosine-protein phosphatase non-receptor type 7 (Homo sapiens), P35236 | recombinant HePTP phosphatase activity, OD absorbance | inhibition, % at 20 µM | 110,000 compounds, 0.64% hits | AID 521, 2006; in the data active means inhibition above about 50%;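 further: plate controls were vehicle for no effect and reference inhibitor for full effect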
PostGolgi ctrl = growth inhibition of yeast control strain, primary screen, counter-screen for post-Golgi transport modulator project. efflux-deficient yeast background strain, growth absorbance A615, 16 h. inhibition, % at 10 µM. 98,000 compounds, 5% hits. AID 738, 2007
The depositor's hits bear a star. This is a sample that favours compounds with a hit; in the whole collection about 5.4% have one here. Unless noted, no stated cut-off is given here; in the data, active means inhibition above about 30%; inactive means the rest.

`CC1(C)Cc2c(sc3c2c(=N)n(Cc2ccco2)c(=O)n3Cc2ccccc2)CO1` gave tolC growth inh 51, PLAP act 1.4, E coli WT exp -2, PostGolgi yeast -2, HePTP inh -10 and PostGolgi ctrl 13.
CCc1ccc(S(=O)(=O)c2n[nH]n3c2nc(=O)c2ccccc23)cc1 was read as tolC growth inh 20, E coli WT exp -30, PostGolgi yeast 1 and PostGolgi ctrl 50*.
Screening N#Cc1cc2c(nc1SCc1nc3ccccc3[nH]1)CCC2 returned tolC growth inh 57, PLAP act 2.1*, E coli WT exp 3, PostGolgi yeast -1, HePTP inh 9 and PostGolgi ctrl 12.
`CCOC(=O)/C(C#N)=C1/C=Nc2ccccc2N1` gave tolC growth inh 2, PLAP act 1, E coli WT exp 3, PostGolgi yeast -3, HePTP inh -2 and PostGolgi ctrl 41*.
Screening O=C(Cc1ccccc1F)Nc1nc(-c2cccs2)cs1 returned tolC growth inh 91*, PLAP act 0.9, E coli WT exp -1, PostGolgi yeast 10, HePTP inh -6 and PostGolgi ctrl 6.
For CCOC(=O)C1=C(C)NC(=S)NC1c1cn(-c2ccccc2)nc1-c1ccccc1 (stereo unspecified) the results were HePTP inh 4.
CC(C)Cn1c(=O)c(C(=O)NCc2ccccn2)c(O)c2ccccc21 was read as tolC growth inh -3, PLAP act 1.4, E coli WT exp 13, PostGolgi yeast -5, HePTP inh -10 and PostGolgi ctrl 31*.
Cc1cccc(NC(=O)c2cc(NC(=O)C3CC=CCC3C(=O)O)ccc2N2CCOCC2)c1 (stereo unspecified) was read as tolC growth inh 9, PLAP act 1.5, E coli WT exp 4, PostGolgi yeast 1, HePTP inh 7 and PostGolgi ctrl 14.
Cc1nc2c(-c3ccc(F)cc3)c(C)nn2c(C)c1CCC(=O)N1CCC(Cc2ccccc2)CC1 was read as PLAP act 1.7, E coli WT exp -13, PostGolgi yeast 5 and PostGolgi ctrl 32*.
CCCCCC(=O)NNC(=O)c1ccco1 was read as HePTP inh 20.
`CC(=O)Nc1ccc(NC(=S)NC(NC(=O)c2cccc([N+](=O)[O-])c2)C(Cl)(Cl)Cl)cc1` (stereo unspecified) gave HePTP inh 10.
C=CCN1C(=O)/C(=C\c2cc(Br)cc(Cl)c2O)C(=O)NC1=S was read as HePTP inh -3.
COc1ccc(NC(=O)C23CC4CC(C2)CC(n2cnc(Br)n2)(C4)C3)cc1OC was read as PLAP act 1, E coli WT exp 0, PostGolgi yeast -2 and PostGolgi ctrl 15.
For CCOC(=O)C1CCN(CC(O)COc2ccc(C(C)(C)C)cc2)CC1 (stereo unspecified) the results were tolC growth inh -1, PLAP act 1.5, E coli WT exp 22, PostGolgi yeast 29, HePTP inh -9 and PostGolgi ctrl 59*.
Screening COc1ccccc1-c1c(C)nn2c(N3CCN(Cc4ccccc4)CC3)cc(C)nc12 returned PLAP act 1.6, E coli WT exp -4, PostGolgi yeast -11 and PostGolgi ctrl 30*.
For COc1cccc2c1NC(c1ccccc1Cl)C1CC=CC21 (stereo unspecified) the results were HePTP inh -6.
`CCCOC(=O)c1ccc(NC(=S)NC(=O)COc2ccccc2)cc1` gave HePTP inh 1.
Screening Cc1cccc(C)c1NC(=O)C(NC=O)c1ccc(N(C)C)cc1 (stereo unspecified) returned tolC growth inh -10, PLAP act 1, E coli WT exp -1, PostGolgi yeast -6, HePTP inh 6 and PostGolgi ctrl 3.
Screening COC(=O)c1c(C)oc2ccc(NS(=O)(=O)c3ccc4ccccc4c3)cc12 returned HePTP inh 8.
`CCC(=O)c1ccc(OCC(O)CN2CCCCC2)cc1` (stereo unspecified) gave PLAP act 0.8, E coli WT exp 9, PostGolgi yeast -2 and PostGolgi ctrl -9.
COCCn1c(Cc2ccccc2)nnc1SCC(=O)Nc1cc(C)on1 was read as tolC growth inh 8, PLAP act 0.9, E coli WT exp 3, PostGolgi yeast 4, HePTP inh -4 and PostGolgi ctrl 43*.
Screening c1ccc(CCN2CCN(c3ncnc4c3cnn4-c3ccccc3)CC2)cc1 returned tolC growth inh 66*, PLAP act 1.4, E coli WT exp -23, PostGolgi yeast -3, HePTP inh 12 and PostGolgi ctrl 12.
Screening N#CC1=C(SCC(=O)NC2CC2)NC(=O)C(C#N)C12CCCCC2 (stereo unspecified) returned tolC growth inh 7, PLAP act 1.2, E coli WT exp 1, PostGolgi yeast 2, HePTP inh -4 and PostGolgi ctrl 4.
Screening C=CCn1c(N)c(C(=O)NCC2CCCO2)sc1=S (stereo unspecified) returned tolC growth inh -15, PLAP act 1.1, E coli WT exp 3, PostGolgi yeast -3, HePTP inh 7 and PostGolgi ctrl 32*.
Screening Cn1c(N2CCCC2)nc2c1c(=O)n(Cc1ccc(F)cc1)c(=O)n2C returned tolC growth inh -7, PLAP act 1.1, E coli WT exp -4, PostGolgi yeast 0, HePTP inh 11 and PostGolgi ctrl 11.
NC(=O)CSc1cn(CCNC(=O)c2cccs2)c2ccccc12 was read as tolC growth inh 1 and HePTP inh 13.
For O=C(COc1ccccc1)Nc1ccc(Br)cn1 the results were HePTP inh 8.
`CCc1oc2c(C)c(O)ccc2c(=O)c1-c1ccc2ccccc2n1` gave PLAP act 1.1, E coli WT exp -11, PostGolgi yeast -3 and PostGolgi ctrl 11.
Cc1csc(SCC(=O)Nc2sc3c(c2C#N)CCC3)n1 was read as PLAP act 1.1, E coli WT exp -10, PostGolgi yeast 29 and PostGolgi ctrl 32*.
CCCCn1c(N2CCC(Cc3ccccc3)CC2)nc2c1c(=O)[nH]c(=O)n2C was read as tolC growth inh 100*, PLAP act 0.9, E coli WT exp -14, PostGolgi yeast 7, HePTP inh 0 and PostGolgi ctrl 63*.
Cc1cc(C)c2c3c(sc2n1)C(c1cccc(F)c1)C(C#N)=C(N)O3 (stereo unspecified) was read as PLAP act 0.7, E coli WT exp -2, PostGolgi yeast 19 and PostGolgi ctrl 74*.
For CCn1c2ccccc2c2nc3ccccc3nc21 the results were tolC growth inh 35, PLAP act 1.4, E coli WT exp 0, PostGolgi yeast -4, HePTP inh 4 and PostGolgi ctrl 34*.
